Measurements reported in ChEMBL document CHEMBL3120079, “NF-κB inhibitors from Eurycoma longifolia” (J Nat Prod, 2014).
pIC50: −log10 of the molar value. Converted amounts (≈) assume the structure as drawn. The source made the active and inactive calls.

How the values were obtained:
[1] = species: Homo sapiens; experiment: (§1) Inhibition of NF-kappaB activity in TNF-alpha stimulated human HEK-293/NF-kB-luc cells incubated for 30 mins prior to TNF-alpha challenge for 4 hrs by luciferase reporter gene assay
Outline: (§2)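 HEK293/NF-κB-luc cells were prestained with 2 μM CMFDA for 1 h, reseeded at 4 × 10^4 cells/well overnight in phenol red-free, serum-free DMEM, pretreated 30 min with compound or 0.1% DMSO vehicle, then stimulated with TNF-α 2 ng/mL for 4 h. Lysates were read for firefly luciferase, normalized to CMFDA fluorescence for cell number. Screen at 30 μM; IC50 determined for selected compounds.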

[2] = system: HEK293; experiment: Growth inhibition of TNF-alpha stimulated human HEK-293/NF-kB-luc cells assessed as cell viability at 30 uM incubated for 30 mins prior to TNF-alpha challenge for 4 hrs by CellTracker Green CMFDA staining; type: cell-based; settings: hek293, 4 h
Outline: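 Cells loaded 1 h with 2 μM CellTracker Green CMFDA in serum-free medium, reseeded at 4 × 10^4 cells/well overnight in phenol red-free, FBS-free DMEM. Pretreated with test compound or vehicle (0.1% DMSO) for 30 min, then TNF-α 2 ng/mL for 4 h. After lysis, CMFDA fluorescence was compared with vehicle-treated cells.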

[3] = Toxicity against brine shrimp; type: organism-based; settings: artemia, in vivo; read-out: LD50 (the source's name)
[4] = as §1; settings: for pIC50: Homo sapiens, HEK293, read-out: IC50; outline: as §2
[5] = species: Homo sapiens; experiment: Inhibition of NF-kappaB activity in TNF-alpha stimulated human HEK-293/NF-kB-luc cells at 30 uM incubated for 30 mins prior to TNF-alpha challenge for 4 hrs by luciferase reporter gene assay; outline: as §2
[6] = Acute toxicity in po dosed mouse; type: organism-based; settings: in vivo

SMILES	inhibition [1]	Activity [2]	LC50 [3]	pIC50 [4]	inhibition [5]	IC50 [4]	LD50 [6]
COc1cc(C=O)ccc1O	inactive						
C[C@@H]1CC[C@]2(C(=O)O[C@@H]3O[C@H](CO)[C@@H](O)[C@H](O)[C@H]3O)CC[C@]3(C)C(=CC[C@@H]4[C@@]5(C)CC[C@H](O)[C@@](C)(CO)[C@@H]5CC[C@]43C)[C@@H]2[C@]1(C)O [PEDUNCULOSIDE]	inactive	Non-toxic					
CC1=CC(=O)[C@@H](O)[C@@]2(C)[C@H]1[C@@H](O)[C@H]1OC(=O)C3[C@@H](C)[C@H](O)[C@H](O)[C@H]2[C@]31C (stereo partly drawn) [LONGILACTONE]		Non-toxic	145 µg/mL (≈ 395 µM)	5.33	> 50%		
C[C@H]1[C@H]2OC(=O)[C@@H]1[C@]1(C)C(=O)C=C3[C@H](C)CC(=O)[C@@H](O)[C@]3(C)[C@H]1[C@H]2O		Non-toxic		4.74	> 50%		
CC1=CC(=O)[C@@H](O)[C@]2(C)[C@H]3[C@@]4(O)OC[C@@]35[C@@H](C[C@@H]12)OC(=O)[C@H](O)[C@@]5(O)[C@@H](C)[C@H]4O		Non-toxic	10.3 µg/mL (≈ 25.1 µM)	6.15	> 50%		
CC1=CC(=O)[C@@H](O)[C@@]2(C)C1=CC(=O)[C@]1(C)[C@@H]2[C@@H](O)[C@@H]2OC(=O)[C@H]1[C@H]2C		Non-toxic		5.21	> 50%		
O=c1ccc2nccc3c4ccc(O)cc4n1c23		Non-toxic		5.42	> 50%		
COc1cc(C(=O)O)cc(OC)c1O	inactive						
COC(=O)c1nccc2c1[nH]c1ccccc12		Non-toxic		4.53	> 50%		
CC1=CC(=O)[C@@H](O)[C@@]2(C)[C@H]1CC(=O)[C@@]1(C)[C@H]3C(=O)O[C@H]([C@@H]3C)[C@H](O)[C@@H]12 [EURYCOMALACTONE]		Non-toxic		6.30	> 50%		
COc1c(O)c2nccc3c4ccccc4n(c1=O)c23 [PICRASIDINE Q]		Non-toxic			inactive		
COc1ccc(-c2oc3c(OC)c(OC)c(OC)c(OC)c3c(=O)c2OC)cc1OC [3,5,6,7,8,3',4'-HEPTAMETHOXYFLAVONE]		Non-toxic		4.63	> 50%		
CC1=CC(=O)[C@@H](O)[C@]2(C)[C@H]3[C@@H](O)[C@H](O)[C@H](C)[C@]4(O)[C@@H](O)C(=O)O[C@H](C[C@@H]12)[C@]34C		Non-toxic	324 µg/mL (≈ 816 µM)	6.00	> 50%		
COc1cc2ccc(=O)oc2c(O)c1OC	inactive	Non-toxic					
CC(=O)O[C@@H](CC[C@@H](OC(C)=O)[C@]1(C)CC[C@H]([C@@](C)(O)CCC=C(C)C)O1)[C@@]1(C)CC[C@H]([C@@](C)(O)CCC=C(C)C)O1	inactive	Non-toxic					
COc1ccc2c3ccnc4ccc(=O)n(c2c1)c43		Non-toxic		5.13	> 50%		
CC1=CC(=O)[C@@H](O)[C@]2(C)[C@H]3[C@@H](O)[C@@H]4OC(=O)[C@@H]([C@H]4C)[C@]3(C)[C@H](O)C[C@@H]12		Non-toxic		5.82	> 50%		
O=c1ccc2nccc3c4ccc(O[C@@H]5O[C@H](CO)[C@@H](O)[C@H](O)[C@H]5O)cc4n1c23		Non-toxic			inactive		
CC1=CC(=O)[C@]2(C)[C@H]3[C@@H](O)[C@@H]4OC(=O)[C@@H]([C@H]4C)[C@]3(C)C(=O)C[C@@H]12 [LAURYCOLACTONE A]		Non-toxic				Not Active	
COc1cc(C)c2c(=O)cc(C[C@H](C)O)oc2c1[C@@H]1O[C@H](CO)[C@@H](O)[C@H](O)[C@H]1OC(=O)/C=C/c1ccc(O)cc1	inactive						
CC1=C[C@H](O)[C@@H](O)[C@@]2(C)[C@H]1CC(=O)[C@@]1(C)[C@H]3C(=O)O[C@H]([C@@H]3C)[C@H](O)[C@@H]12 [EURYCOLACTONE E]		Non-toxic		5.42	> 50%		
COc1cc2c3ccnc4ccc(=O)n(c2cc1OC)c43.Cl		Non-toxic		4.71	> 50%		
C=C1C(=O)O[C@@H]2C3O[C@]3(C)CC/C=C(\C)CC[C@@H]12 (stereo partly drawn)		Non-toxic		5.82			
O=C(O)c1ccc(O)c(-c2cc(C(=O)O)ccc2O)c1	inactive						
CC1=CC(=O)[C@@]2(C)C1=CC(=O)[C@]1(C)[C@@H]2[C@@H](O)[C@@H]2OC(=O)[C@H]1[C@H]2C [LAURYCOLACTONE B]		Non-toxic				Not Active	
C=C1[C@@H](O)[C@@]2(O)OC[C@]34[C@H]2[C@@]2(C)[C@H](O)C(=O)C=C(C)[C@@H]2C[C@H]3OC(=O)[C@H](O)[C@@]14O [EURYCOMANONE]		Non-toxic	3.5 µg/mL (≈ 8.57 µM)	5.62	> 50%		50 mg/kg
COc1cc(C(=O)O)ccc1O	inactive						
COc1cc2ccc(=O)oc2cc1O [SCOPOLETIN]	inactive	Non-toxic					
CC1=CC(=O)[C@@H](O)[C@]2(C)[C@H]3C(=O)[C@H](O)[C@H](C)[C@@H]4CC(=O)O[C@H](C[C@@H]12)[C@]34C		Non-toxic		5.72	> 50%		
